Published values of several laboratories.
CDK4 with cyclin D3: Cyclin-dependent kinase 4, with cyclin D3 (CDK4, Homo sapiens, UniProt P11802)
CDK4: Cyclin-dependent kinase 4 (CDK4, Homo sapiens, UniProt P11802)
CDK4 with cyclin D1: Cyclin-dependent kinase 4, with cyclin D1 (CDK4, Homo sapiens, UniProt P11802)

`Nc1ncc(-c2nc(N3CCOCC3)nc(N3CCOCC3)n2)c(C(F)F)n1` has a remaining binding of 87% (CDK4 with cyclin D3; binding, competition with immobilised ligand; 10 µM).
For `N#CC1(c2ccccn2)CCN(Cc2cc(C(=O)O)c(=O)n3ccccc23)CC1`, the remaining binding was 82% (CDK4 with cyclin D3; cell-free assay, competition with immobilised ligand; 1 µM).
`O=c1[nH]c2ccccc2n1C1CCN(Cc2ccc(-c3[nH]c4cc5ncnc5cc4nc3-c3ccccc3)cc2)CC1` gave a remaining signal of 99.7% (CDK4 with cyclin D3; cell-free assay; 0.5 µM).
With `CCOC(=O)[C@H]1Cc2c(cc([N+](=O)[O-])cc2[N+](=O)[O-])[C@H](O)[C@]12C(=O)Nc1ccc([N+](=O)[O-])cc12` the inhibition was 37.9% (CDK4; cell-free assay, inhibitor, TR-FRET; 1 µM).
`Cc1nn(C)cc1-c1nc2c(N3CCN(Cc4ccc(Cl)cc4)CC3)c(Cl)cnc2[nH]1` gave a remaining binding of 74% (CDK4 with cyclin D3; binding, competition with immobilised ligand; 1 µM).
`CC(C)(C)c1cc(C=C(C#N)C#N)cc(Br)c1O` gave a remaining activity of 115% (CDK4 with cyclin D1; enzyme activity, inhibitor; 0.5 µM).
The inhibition of `CCOC(=O)[C@H]1Cc2c(cc([N+](=O)[O-])cc2[N+](=O)[O-])[C@H](O)[C@]12C(=O)Nc1cccc(Br)c12` is reported as 29.4% (CDK4; cell-free assay, inhibitor, TR-FRET; 1 µM).
`Cn1cncc1[C@](O)(COc1ccc(C#N)cc1-c1ccc(OC(F)(F)F)cc1)c1ccc(C#N)cc1` has a remaining binding of 100% (CDK4 with cyclin D1; cell-free assay, competition with immobilised ligand; 1 µM).
